ChEMBL document CHEMBL3352255, “Tailor-made fluorescent trilobolide to study its biological relevance” (J Med Chem, 2014)
pIC50: −log10 of the molar value. The source made the active and inactive calls. The calls are words filed in the database; no cut-off is given here.

What was measured:
U2OS [1] = test: Cytotoxicity against human U2OS cells after 24 hrs by WST-1 assay; type: functional, cell-based
Method in brief: (§1)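 Dark cytotoxicity (no light exposure) by WST-1 tetrazolium-to-formazan conversion reflecting metabolic activity; compounds tested at concentrations up to 50 μM for 24, 48 or 72 h; IC50 taken as concentration giving 50% inhibition of cell viability.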

U2OS [2] = test: Cellular uptake in human U2OS cells at 1 uM after 40 mins to 24 hrs by fluorescence microscopy; type: ADME, cell-based
Method in brief: (§2)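 Uptake into living cells was followed by fluorescence microscopy at 10, 20 and 40 min and at 1, 3, 5 and 24 h. Green-emitting Bodipy conjugates were given at 1 μM. A Bodipy dye-only stain served as control for dye-driven localisation.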

U2OS [3] = test: Cellular uptake in human U2OS cells at 1 uM after 10 to 20 mins by fluorescence microscopy; type: ADME, cell-based; method in brief: as §2
MCF7 = test: Induction of LPS-induced NO production in human MCF7 cells at 40 uM after 24 hrs using DAR-2 probe by fluorescence assay; type: functional, cell-based
Method in brief: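 NO in living cells (PC-3, LNCaP, MCF-7, U-2 OS) was imaged by fluorescence microscopy with the NO-specific red-emitting probe DAR-2 after compound stimulation.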

Rattus norvegicus [4] = species on record: Rattus norvegicus; test: Induction of LPS-induced NO production in rat peritoneal cells at 40 uM after 24 hrs using DAR-2 probe by fluorescence assay; type: functional, cell-based
Method in brief: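 Rat peritoneal cells were treated with conjugates at 0.01–100.0 μM for 24 h. NO production was compared with untreated cells. LPS (100 pg·mL−1) and trilobolide (0.1 μM) were included as references. Data are mean ± SEM of three independent experiments, n = 6.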

[5] = Cellular uptake in Endoplasmic reticulum of human U2OS cells at 1 uM after 1 hr by fluorescence microscopy; type: ADME, cell-based
Method in brief: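 Live-cell fluorescence microscopy of cells exposed to Bodipy-labelled conjugates at 1 μM for 1 h. ER was co-stained with ER-Tracker Blue-White DPX (100 nM, 20 min) to check colocalisation. A Bodipy dye-only stain served as control.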

C2C12 [6] = test: Cellular uptake in mouse C2C12 cells at 1 uM after 20 mins by fluorescence microscopy; type: ADME, cell-based; conditions: c2c12, 20 min; method in brief: as §2
LNCaP = test: Cellular uptake in human LNCAP cells at 1 uM after 20 mins by fluorescence microscopy; type: ADME, cell-based; method in brief: as §2
Rattus norvegicus [7] = species on record: Rattus norvegicus; test: Induction of TNFalpha production in rat peritoneal cells at 10 uM after 24 hrs using by ELISA; type: functional, cell-based
Method in brief: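 Rat peritoneal cells exposed to compounds at 10 μM for 24 h; secreted TNF-α quantified by ELISA; LPS (1000 pg·mL−1) and parent trilobolide (1 μM) as positive controls; mean ± SEM of two independent experiments, n = 4, compared with untreated cells.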

HT-29 = test: Cytotoxicity against human HT-29 cells after 72 hrs by WST-1 assay; type: functional, cell-based; conditions: HT-29, 72 h; method in brief: as §1
U2OS [8] = test: Cellular uptake in human U2OS cells at 1 uM after 20 mins by fluorescence microscopy; type: ADME, cell-based; method in brief: as §2
Rattus norvegicus [9] = species on record: Rattus norvegicus; test: Induction of LPS-induced NO production in rat peritoneal cells after 24 hrs using DAR-2 probe by fluorescence assay; type: functional, cell-based
[10] = Cytotoxicity against rat peritoneal cells assessed as reduction in cell viability at 40 uM after 24 hrs by WST-1 assay
[11] = Cellular uptake in mitochondria of human U2OS cells at 1 uM after 10 to 40 mins by fluorescence microscopy; type: ADME
Method in brief: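 Live cells were treated with 1 μM Bodipy conjugates for at least 40 min and then co-stained with MitoTracker Red FM (100 nM, 10 min). Imaging by fluorescence microscopy assessed colocalisation with the green signal and the state of the mitochondrial network.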

[12] = Cytotoxicity against human MIAPaCa2 cells after 72 hrs by WST-1 assay; type: functional, cell-based; conditions: MIA PaCa-2, 72 h; method in brief: as §1
A549 = test: Cellular uptake in human A549 cells at 1 uM after 40 mins to 24 hrs by fluorescence microscopy; type: ADME, cell-based; conditions: a549, 1 µM; method in brief: as §2
[13] = Cellular uptake in HEK293T cells at 1 uM after 40 mins to 24 hrs by fluorescence microscopy; type: ADME, cell-based; conditions: human, hek-293t; method in brief: as §2
C2C12 [14] = test: Cellular uptake in mouse C2C12 cells at 1 uM after 40 mins to 24 hrs by fluorescence microscopy; type: ADME, cell-based; conditions: c2c12, 1 µM; method in brief: as §2
HeLa = test: Cellular uptake in human HeLa cells at 1 uM after 40 mins to 24 hrs by fluorescence microscopy; type: ADME, cell-based; method in brief: as §2

Compound	pIC50 (U2OS [1])	Drug uptake (U2OS [2])	Drug uptake (U2OS [3])	Activity (MCF7)	Activity (Rattus norvegicus [4])	Drug uptake [5]	Drug uptake (C2C12 [6])	Drug uptake (LNCaP)	Activity (Rattus norvegicus [7])	pIC50 (HT-29)	Drug uptake (U2OS [8])	Activity (Rattus norvegicus [9])	Activity [10]	Drug uptake [11]	pIC50 [12]	Drug uptake (A549)	Drug uptake [13]	Drug uptake (C2C12 [14])	Drug uptake (HeLa)
C/C=C(/C)C(=O)O[C@@H]1C[C@H]2C(=C1C)[C@@H]1OC(=O)[C@@](C)(O)[C@@]1(O)[C@@H](OC(=O)CCOCCOCCOCCOCCn1cc(COc3ccc(C4=C5C=CC=[N+]5[B-](F)(F)n5cccc54)cc3)nn1)C[C@]2(C)OC(C)=O	< 4.30	Not Active	Active	Active	Active	Active	Active	Active	Active	< 4.30	Active	Dose-dependent effect	Non-toxic	Not Active	5.19	–	–	–	–
C/C=C(/C)C(=O)O[C@@H]1C[C@H]2C(=C1C)[C@@H]1OC(=O)[C@@](C)(O)[C@@]1(O)[C@@H](OC(=O)CCCCn1cc(COc3ccc(C4=C5C=CC=[N+]5[B-](F)(F)n5cccc54)cc3)nn1)C[C@]2(C)OC(C)=O	4.59	Not Active	Active	Active	Active	Active	Active	Active	–	< 4.30	Active	Dose-dependent effect	–	Not Active	4.42	Active	Active	Active	Active
